{"source": "ChEMBL document CHEMBL3627606", "about": "“Development of Novel, CNS Penetrant Positive Allosteric Modulators for the Metabotropic Glutamate Receptor Subtype 1 (mGlu1), Based on an N-(3-Chloro-4-(1,3-dioxoisoindolin-2-yl)phenyl)-3-methylfuran-2-carboxamide Scaffold, That Potentiate Wild Type and Mutant mGlu1 Receptors Found in …” (J Med Chem, 2015)", "key": {"Cytochrome P450 2D6": {"target": "Cytochrome P450 2D6 (Homo sapiens, UniProt P10635)", "test": "Inhibition of CYP2D6 in human liver microsomes by LC-MS/MS analysis", "assay_type": "ADME"}, "[1]": {"target": "Metabotropic glutamate receptor 1 (Rattus norvegicus) (UniProt P23385)", "test": "Positive allosteric modulation of rat mGlu1 receptor assessed as potentiation of glutamate-induced calcium mobiliztion by cell based assay relative to glutamate", "assay_type": "functional", "method_in_brief": "(§1)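 Rat mGlu1 WT calcium mobilization concentration-response curves. EC50 and % Glu Max were derived from the curves.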"}, "[2]": {"target": "Metabotropic glutamate receptor 6 (Homo sapiens) (UniProt O15303)", "test": "Positive allosteric modulation of mGlu6 receptor (unknown origin) assessed as potentiation of glutamate-induced response by cell-based assay", "method_in_brief": "(§2)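 Selectivity counterscreen at the other mGlu subtypes using the standard fold-shift paradigm. Compound was tested at 10 μM against the glutamate concentration-response curve, and the shift of that curve was read.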"}, "[3]": {"test": "Drug concentration in Sprague-Dawley rat brain at 0.2 mg/kg, iv after 0.25 hrs by LC-MS/MS analysis", "conditions": "read-out: Drug uptake"}, "[4]": {"target": "Metabotropic glutamate receptor 5 (Homo sapiens) (UniProt P41594)", "sequence (P41594 21-1212 limits assumed)": "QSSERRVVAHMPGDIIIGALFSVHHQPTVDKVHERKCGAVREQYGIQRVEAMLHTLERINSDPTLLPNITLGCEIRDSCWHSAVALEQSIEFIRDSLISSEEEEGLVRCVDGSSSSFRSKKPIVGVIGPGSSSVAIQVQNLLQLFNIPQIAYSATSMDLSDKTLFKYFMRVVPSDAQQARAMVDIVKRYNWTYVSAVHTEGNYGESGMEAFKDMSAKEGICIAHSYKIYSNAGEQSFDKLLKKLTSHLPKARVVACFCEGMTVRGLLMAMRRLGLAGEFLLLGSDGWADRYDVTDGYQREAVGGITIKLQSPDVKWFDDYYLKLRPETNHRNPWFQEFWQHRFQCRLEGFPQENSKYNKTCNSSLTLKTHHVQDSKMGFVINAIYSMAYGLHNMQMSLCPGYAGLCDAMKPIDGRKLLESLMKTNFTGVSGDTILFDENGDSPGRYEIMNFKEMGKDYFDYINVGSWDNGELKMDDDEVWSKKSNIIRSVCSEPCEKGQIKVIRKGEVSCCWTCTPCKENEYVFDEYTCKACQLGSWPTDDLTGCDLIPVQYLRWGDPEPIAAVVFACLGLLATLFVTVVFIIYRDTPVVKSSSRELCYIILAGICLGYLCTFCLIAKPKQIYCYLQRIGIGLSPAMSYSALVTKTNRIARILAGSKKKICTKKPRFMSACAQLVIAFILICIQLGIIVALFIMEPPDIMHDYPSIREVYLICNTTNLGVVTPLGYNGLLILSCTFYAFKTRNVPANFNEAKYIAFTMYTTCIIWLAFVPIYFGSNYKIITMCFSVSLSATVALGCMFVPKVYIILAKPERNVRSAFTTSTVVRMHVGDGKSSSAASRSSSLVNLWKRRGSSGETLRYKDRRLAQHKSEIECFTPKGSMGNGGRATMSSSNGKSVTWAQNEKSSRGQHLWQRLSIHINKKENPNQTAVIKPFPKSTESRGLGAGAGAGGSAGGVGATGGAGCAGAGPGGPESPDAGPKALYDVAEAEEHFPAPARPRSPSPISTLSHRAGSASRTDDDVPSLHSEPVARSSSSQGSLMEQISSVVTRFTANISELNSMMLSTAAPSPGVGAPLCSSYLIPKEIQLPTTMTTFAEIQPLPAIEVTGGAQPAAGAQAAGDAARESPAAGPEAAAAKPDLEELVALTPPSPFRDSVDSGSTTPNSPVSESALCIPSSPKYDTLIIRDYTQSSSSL", "test": "Positive allosteric modulation of mGlu5 receptor (unknown origin) assessed as potentiation of glutamate-induced response by cell-based assay", "method_in_brief": "as §2"}, "[5]": {"target": "Metabotropic glutamate receptor 3 (Homo sapiens) (UniProt Q14832)", "test": "Positive allosteric modulation of mGlu3 receptor (unknown origin) assessed as potentiation of glutamate-induced response by cell-based assay", "method_in_brief": "as §2"}, "Hippocampus": {"system": "Hippocampus", "test": "Toxic epileptiform activity in C57BL/6 mouse CA3 region of hippocampus assessed as frequency of spike activity at 10 uM by electrophysiolgy method (reference value: 0.99 +/- 0.38 Hz)", "assay_type": "toxicity, tissue-based", "method_in_brief": "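Mouse hippocampal slices with extracellular recording from the CA3 pyramidal cell body layer. Compound (10 μM) or DHPG (50 μM) was bath-applied, and the frequency of spontaneous spikes was compared with baseline. n = 6 per agent, paired t test.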"}, "[6]": {"target": "Metabotropic glutamate receptor 2 (Homo sapiens) (UniProt Q14416)", "sequence (Q14416 19-872 limits assumed)": "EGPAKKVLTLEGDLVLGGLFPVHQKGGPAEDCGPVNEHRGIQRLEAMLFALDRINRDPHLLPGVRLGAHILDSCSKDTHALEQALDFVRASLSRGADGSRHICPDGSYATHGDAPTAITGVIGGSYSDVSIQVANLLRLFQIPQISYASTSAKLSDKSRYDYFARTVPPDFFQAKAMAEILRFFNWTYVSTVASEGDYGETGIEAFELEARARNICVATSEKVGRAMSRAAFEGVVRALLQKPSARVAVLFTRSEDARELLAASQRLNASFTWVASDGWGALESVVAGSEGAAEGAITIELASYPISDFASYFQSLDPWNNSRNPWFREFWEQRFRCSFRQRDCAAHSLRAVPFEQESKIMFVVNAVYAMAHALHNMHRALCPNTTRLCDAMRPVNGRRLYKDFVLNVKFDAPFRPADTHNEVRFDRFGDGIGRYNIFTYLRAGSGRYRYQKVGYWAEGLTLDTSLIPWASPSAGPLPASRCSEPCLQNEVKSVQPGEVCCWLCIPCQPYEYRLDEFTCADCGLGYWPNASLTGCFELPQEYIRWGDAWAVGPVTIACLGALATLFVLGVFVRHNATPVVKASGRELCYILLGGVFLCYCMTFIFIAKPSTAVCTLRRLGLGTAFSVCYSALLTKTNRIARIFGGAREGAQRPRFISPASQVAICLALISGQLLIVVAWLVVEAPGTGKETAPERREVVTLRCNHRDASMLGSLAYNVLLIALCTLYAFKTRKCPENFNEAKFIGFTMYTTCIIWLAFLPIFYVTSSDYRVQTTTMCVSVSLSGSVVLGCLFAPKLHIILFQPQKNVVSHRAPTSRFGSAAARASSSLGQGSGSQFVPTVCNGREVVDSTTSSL", "test": "Positive allosteric modulation of mGlu2 receptor (unknown origin) assessed as potentiation of glutamate-induced response by cell-based assay", "method_in_brief": "as §2"}, "Brain": {"system": "Brain", "test": "Drug concentration in C57BL/6 mouse brain at 100 mg/kg, ip administered as single dose", "assay_type": "ADME, organism-based", "conditions": "in vivo, read-out: Drug uptake"}, "[7]": {"target": "Metabotropic glutamate receptor 8 (Homo sapiens) (UniProt O00222)", "test": "Positive allosteric modulation of mGlu8 receptor (unknown origin) assessed as potentiation of glutamate-induced response by cell-based assay", "method_in_brief": "as §2"}, "[8]": {"target": "T1, Metabotropic glutamate receptor 1 (Homo sapiens, UniProt Q13255)", "T1 sequence (Q13255 19-1194 limits assumed)": "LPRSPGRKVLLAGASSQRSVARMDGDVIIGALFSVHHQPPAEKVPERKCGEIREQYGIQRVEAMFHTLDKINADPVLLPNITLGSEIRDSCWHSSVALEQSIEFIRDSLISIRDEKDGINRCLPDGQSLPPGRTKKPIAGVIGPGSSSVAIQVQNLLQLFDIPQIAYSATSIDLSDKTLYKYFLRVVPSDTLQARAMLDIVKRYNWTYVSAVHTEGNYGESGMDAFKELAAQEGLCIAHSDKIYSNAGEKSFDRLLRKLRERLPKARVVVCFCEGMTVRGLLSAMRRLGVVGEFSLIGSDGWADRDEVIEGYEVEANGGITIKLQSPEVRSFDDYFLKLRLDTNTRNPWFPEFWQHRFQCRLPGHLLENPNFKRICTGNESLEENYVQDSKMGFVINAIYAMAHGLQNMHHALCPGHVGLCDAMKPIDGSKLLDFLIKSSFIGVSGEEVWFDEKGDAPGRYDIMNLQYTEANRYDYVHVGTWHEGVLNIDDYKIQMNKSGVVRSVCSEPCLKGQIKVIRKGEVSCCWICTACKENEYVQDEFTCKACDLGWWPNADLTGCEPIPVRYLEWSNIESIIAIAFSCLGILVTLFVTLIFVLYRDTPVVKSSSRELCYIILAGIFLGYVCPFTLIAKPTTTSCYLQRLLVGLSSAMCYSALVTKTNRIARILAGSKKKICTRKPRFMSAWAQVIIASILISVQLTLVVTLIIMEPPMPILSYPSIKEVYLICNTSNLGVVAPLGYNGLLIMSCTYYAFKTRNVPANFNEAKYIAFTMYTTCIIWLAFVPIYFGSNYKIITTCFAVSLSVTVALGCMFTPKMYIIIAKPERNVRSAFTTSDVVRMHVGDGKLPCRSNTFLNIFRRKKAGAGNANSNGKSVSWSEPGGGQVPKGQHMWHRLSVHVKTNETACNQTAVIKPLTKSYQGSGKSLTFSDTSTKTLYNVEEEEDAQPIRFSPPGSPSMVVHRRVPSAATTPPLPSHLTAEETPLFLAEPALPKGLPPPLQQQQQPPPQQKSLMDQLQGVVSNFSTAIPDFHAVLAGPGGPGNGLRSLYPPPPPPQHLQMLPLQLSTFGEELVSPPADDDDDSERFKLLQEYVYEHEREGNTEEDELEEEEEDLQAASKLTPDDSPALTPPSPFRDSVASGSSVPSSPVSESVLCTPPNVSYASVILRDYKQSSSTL", "test": "Agonist activity at human mGlu1 receptor in HEK293 cells assessed as calcium mobilization at 10 uM by Fluo-4AM dye based fluorescence analysis", "assay_type": "functional, cell-based"}, "[9]": {"system": "Metabotropic glutamate receptor 1 (Homo sapiens), Q13255 [Y632H]", "test": "Agonist activity at human mGlu1 Y632H mutant receptor expressed in HEK293 cells assessed as calcium mobilization at > 1 uM uM by Fluo-4AM dye based fluorescence analysis", "assay_type": "functional, cell-based"}, "[10]": {"target": "Metabotropic glutamate receptor 4 (Homo sapiens, UniProt Q14833)", "sequence (Q14833 whole entry)": "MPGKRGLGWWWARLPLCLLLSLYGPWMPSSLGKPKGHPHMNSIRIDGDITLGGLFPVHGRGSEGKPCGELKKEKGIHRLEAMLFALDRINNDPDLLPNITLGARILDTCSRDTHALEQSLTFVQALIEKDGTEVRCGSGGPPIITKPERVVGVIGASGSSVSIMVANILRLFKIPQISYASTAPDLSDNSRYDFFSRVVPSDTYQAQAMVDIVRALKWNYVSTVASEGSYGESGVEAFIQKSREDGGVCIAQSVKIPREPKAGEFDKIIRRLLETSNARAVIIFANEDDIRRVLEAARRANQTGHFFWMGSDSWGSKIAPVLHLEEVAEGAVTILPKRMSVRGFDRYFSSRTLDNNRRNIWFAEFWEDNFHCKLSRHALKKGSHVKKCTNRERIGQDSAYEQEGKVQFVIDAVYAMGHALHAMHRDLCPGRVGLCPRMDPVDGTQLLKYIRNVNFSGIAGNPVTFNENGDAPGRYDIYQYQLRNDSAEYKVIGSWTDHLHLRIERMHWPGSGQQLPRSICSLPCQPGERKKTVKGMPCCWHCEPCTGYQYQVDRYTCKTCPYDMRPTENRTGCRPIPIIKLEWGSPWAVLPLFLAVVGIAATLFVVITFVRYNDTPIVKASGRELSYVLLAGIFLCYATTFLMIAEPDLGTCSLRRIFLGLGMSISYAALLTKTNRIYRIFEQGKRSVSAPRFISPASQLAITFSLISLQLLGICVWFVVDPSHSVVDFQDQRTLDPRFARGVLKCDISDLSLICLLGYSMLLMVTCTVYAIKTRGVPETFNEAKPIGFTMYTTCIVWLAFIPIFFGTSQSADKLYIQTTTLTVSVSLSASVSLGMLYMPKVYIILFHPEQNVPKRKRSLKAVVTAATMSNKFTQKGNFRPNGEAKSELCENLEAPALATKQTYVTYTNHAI", "test": "Positive allosteric modulation of human mGlu4 receptor assessed as potentiation of glutamate-induced calcium mobiliztion by cell based assay relative to PHCCC"}, "[11]": {"test": "Ratio of drug level in brain to plasma of Sprague-Dawley rat at 0.2 mg/kg, iv after 0.25 hrs by LC-MS/MS analysis", "conditions": "read-out: BPR"}, "[12]": {"target": "Metabotropic glutamate receptor 7 (Homo sapiens) (UniProt Q14831)", "test": "Positive allosteric modulation of mGlu7 receptor (unknown origin) assessed as potentiation of glutamate-induced response by cell-based assay", "method_in_brief": "as §2"}, "[13]": {"system": "Metabotropic glutamate receptor 1 (Homo sapiens), Q13255 [A683E]", "test": "Agonist activity at human mGlu1 A683E mutant receptor expressed in HEK293 cells assessed as calcium mobilization at > 1 uM uM by Fluo-4AM dye based fluorescence analysis", "assay_type": "functional, cell-based"}, "[14]": {"target": "Metabotropic glutamate receptor 1 (Rattus norvegicus, UniProt P23385)", "test": "Positive allosteric modulation of rat mGlu1 receptor assessed as potentiation of glutamate-induced calcium mobiliztion by cell based assay", "assay_type": "functional", "method_in_brief": "as §1"}, "Cytochrome P450 1A2": {"target": "T2, Cytochrome P450 1A2 (Homo sapiens, UniProt P05177)", "T2 sequence (P05177 whole entry)": "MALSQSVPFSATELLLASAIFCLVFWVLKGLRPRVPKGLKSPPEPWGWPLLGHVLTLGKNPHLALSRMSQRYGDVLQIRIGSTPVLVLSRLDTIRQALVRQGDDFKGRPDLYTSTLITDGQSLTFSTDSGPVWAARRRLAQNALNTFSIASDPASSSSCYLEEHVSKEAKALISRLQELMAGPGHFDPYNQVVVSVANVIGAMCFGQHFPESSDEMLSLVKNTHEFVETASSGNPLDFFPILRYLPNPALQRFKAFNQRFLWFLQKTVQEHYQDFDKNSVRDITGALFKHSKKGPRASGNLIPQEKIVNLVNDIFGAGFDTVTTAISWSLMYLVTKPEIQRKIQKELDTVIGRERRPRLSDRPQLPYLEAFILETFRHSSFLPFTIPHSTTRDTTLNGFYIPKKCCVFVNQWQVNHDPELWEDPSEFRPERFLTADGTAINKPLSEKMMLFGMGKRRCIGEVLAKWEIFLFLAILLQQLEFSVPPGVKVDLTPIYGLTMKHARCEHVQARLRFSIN", "test": "Inhibition of CYP1A2 in human liver microsomes by LC-MS/MS analysis", "assay_type": "ADME"}, "[15]": {"test": "Plasma clearance in Sprague-Dawley rat at 0.2 mg/kg, iv by LC-MS/MS analysis"}, "Cytochrome P450 3A4": {"target": "Cytochrome P450 3A4 (Homo sapiens, UniProt P08684)", "sequence (P08684 whole entry)": "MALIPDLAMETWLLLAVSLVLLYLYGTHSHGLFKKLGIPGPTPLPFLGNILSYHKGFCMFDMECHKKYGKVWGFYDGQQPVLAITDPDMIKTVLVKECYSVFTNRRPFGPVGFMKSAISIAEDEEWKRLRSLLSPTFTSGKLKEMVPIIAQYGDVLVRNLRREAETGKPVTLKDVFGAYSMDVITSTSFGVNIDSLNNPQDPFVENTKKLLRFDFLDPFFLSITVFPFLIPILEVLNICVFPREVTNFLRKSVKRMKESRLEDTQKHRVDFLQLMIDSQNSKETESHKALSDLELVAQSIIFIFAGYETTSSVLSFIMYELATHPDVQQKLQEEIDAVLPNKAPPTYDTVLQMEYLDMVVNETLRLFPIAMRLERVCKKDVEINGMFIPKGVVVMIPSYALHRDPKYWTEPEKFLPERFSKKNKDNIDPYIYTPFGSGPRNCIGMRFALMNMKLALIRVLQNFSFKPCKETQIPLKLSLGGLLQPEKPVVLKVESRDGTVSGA", "test": "Inhibition of CYP3A4 in human liver microsomes by LC-MS/MS analysis", "assay_type": "ADME"}, "Plasma": {"system": "Plasma", "test": "Fraction unbound in human plasma", "assay_type": "ADME, cell-free"}, "[16]": {"target": "T1, Metabotropic glutamate receptor 1", "test": "Positive allosteric modulation of human mGlu1 receptor in HEK293 cells assessed as potentiation of glutamate-induced calcium mobiliztion by Fluo-4AM dye based fluorescence analysis relative to glutamate", "assay_type": "functional, cell-based"}, "Mus musculus": {"system": "Mus musculus", "test": "Toxicity in C57BL/6 mouse assessed as seizure activity at 100 mg/kg, ip administered as single dose measured for 3 hrs", "assay_type": "organism-based", "conditions": "in vivo", "method_in_brief": "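Male C57Bl/6 mice (25−30 g) dosed ip in 10% Tween 80 at 10 mL/kg: the mGlu5 ago-PAM at 1 or 3 mg/kg, the mGlu1 PAMs at 100 mg/kg. Behaviour was monitored continuously for 3 h and scored on a modified Racine scale (0−5).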"}, "Homo sapiens": {"species_on_record": "Homo sapiens", "test": "Intrinsic clearance in human hepatocytes at 1 uM by LC-MS/MS analysis", "conditions": "read-out: CLH"}, "[17]": {"test": "Intrinsic clearance in human liver microsomes at 1 uM by LC-MS/MS analysis", "assay_type": "ADME", "conditions": "read-out: CLH"}, "Rattus norvegicus": {"system": "Rattus norvegicus", "test": "Volume of distribution at steady state in Sprague-Dawley rat at 0.2 mg/kg, iv by LC-MS/MS analysis", "conditions": "in vivo"}}, "data": [{"smiles": "Cc1ccoc1C(=O)Nc1ccc(N2C(=O)c3cccc(F)c3C2=O)c(Cl)c1", "values": [{"measurement": "IC50", "setting": "Cytochrome P450 2D6", "value": "> 30", "unit": "µM"}, {"measurement": "%max", "setting": "[1]", "value": 103, "unit": "%"}, {"measurement": "fold change (FC)", "setting": "[2]", "value": 6.7}, {"measurement": "concentration at 0.25 h", "setting": "[3]", "value": 204, "unit": "ng/mL"}, {"measurement": "fold change (FC)", "setting": "[4]", "value": 2.7}, {"measurement": "fold change (FC)", "setting": "[5]", "value": "< 2"}, {"measurement": "Activity", "setting": "Hippocampus", "value": 1.16, "unit": "Hz"}, {"measurement": "fold change (FC)", "setting": "[6]", "value": "< 2"}, {"measurement": "concentration", "setting": "Brain", "value": 9.2, "unit": "µM"}, {"measurement": "fold change (FC)", "setting": "[7]", "value": "< 2"}, {"measurement": "Activity", "setting": "[8]", "value": 35, "unit": "%"}, {"measurement": "Activity", "setting": "[9]", "value": 40, "unit": "%"}, {"measurement": "%max", "setting": "[10]", "value": 122, "unit": "%"}, {"measurement": "Kp at 0.25 h", "setting": "[11]", "value": 1.02}, {"measurement": "fold change (FC)", "setting": "[12]", "value": 7}, {"measurement": "Activity", "setting": "[13]", "value": 40, "unit": "%"}, {"measurement": "EC50", "setting": "[14]", "value": 0.0407, "unit": "µM"}, {"measurement": "IC50", "setting": "Cytochrome P450 1A2", "value": 25.2, "unit": "µM"}, {"measurement": "clearance", "setting": "[15]", "value": 13.3, "unit": "mL/min/kg"}, {"measurement": "IC50", "setting": "Cytochrome P450 3A4", "value": "> 30", "unit": "µM"}, {"measurement": "Fu", "setting": "Plasma", "value": 0.051}, {"measurement": "%max", "setting": "[16]", "value": 98, "unit": "%"}, {"measurement": "Activity", "setting": "Mus musculus", "value": "Non-toxic"}, {"measurement": "CLint scaled at 1 µM", "setting": "Homo sapiens", "value": 2.7, "unit": "mL/min/kg"}, {"measurement": "CLint scaled at 1 µM", "setting": "[17]", "value": 3.1, "unit": "mL/min/kg"}, {"measurement": "Vdss", "setting": "Rattus norvegicus", "value": 0.85, "unit": "L/kg"}]}]}
